Laboratory results reported in ChEMBL document CHEMBL4842372, “Discovery of ARD-2585 as an Exceptionally Potent and Orally Active PROTAC Degrader of Androgen Receptor for the Treatment of Advanced Prostate Cancer” (J Med Chem, 2021).
Active and inactive are the calls of the source. No cut-off for these calls is given here.

Legend:
VCaP [1] = assay: Antitumor activity against human VCaP cells xenografted in CB17:SCID mouse assessed as reduction in AR protein level in tumor at 10 mg/kg, po for 3 days measured at 24 hrs by Western blot analysis; type: functional; settings: 72 h, time 3 day
Procedure, shortened: (§1)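 Male CB17 SCID mice bearing subcutaneous VCaP tumors (5 × 10^6 cells in Matrigel); dosed by oral gavage in 100% PEG200 at 10 mg/kg daily for 3 days; tumors harvested 3, 6 and 24 h post-dose, lysed in RIPA, Western blot for AR with GAPDH loading control, bands quantified by densitometry relative to loading control.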

[2] = Drug distribution in CB17:SCID mouse xenografted with human VCaP cells assessed as heart to plasma ratio at 20 mg/kg, po measured at 24 hrs by LCMS analysis; type: ADME, organism-based
Procedure, shortened: (§2)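 Tumor-bearing male CB17 SCID mice (VCaP xenografts) given one 20 mg/kg oral dose in 100% PEG200, three mice per time point; plasma, tumor, liver, kidney, prostate and heart taken at 1, 6 and 24 h; tissues homogenised in water/acetonitrile, protein precipitated with cold acetonitrile, drug quantified by LC–MS/MS; ratios are tissue over plasma level.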

[3] = target: T1, Protein cereblon/Androgen receptor (Homo sapiens, UniProt P10275+Q96SW2); assay: Protac activity at CRBN/AR in human VCaP cells assessed as reduction in AR protein level at 3 nM after 24 hrs by Western blot analysis relative to control; type: cell-based
Procedure, shortened: (§3)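 Western blot of AR after 24 h exposure to a concentration series in ATCC-derived cells, all with 10% FBS at 37 °C and 5% CO2: LNCaP and 22Rv1 in RPMI1640, VCaP in DMEM with Glutamax, MDA-PCa-2b in F-12K. Lysis in RIPA with protease and phosphatase inhibitors, then 4–12% SDS-PAGE and PVDF transfer. Band minus background is normalised to GAPDH.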

[4] = Drug distribution in CB17:SCID mouse xenografted with human VCaP cells assessed as prostate gland to plasma ratio at 20 mg/kg, po measured at 24 hrs by LCMS analysis; type: ADME, organism-based; procedure, shortened: as §2
[5] = Drug distribution in CB17:SCID mouse xenografted with human VCaP cells assessed as heart to plasma ratio at 20 mg/kg, po measured at 6 hrs by LCMS analysis; type: ADME, organism-based; procedure, shortened: as §2
[6] = Drug distribution in CB17:SCID mouse xenografted with human VCaP cells assessed as kidney to plasma ratio at 20 mg/kg, po measured at 1 hrs by LCMS analysis; type: ADME, organism-based; procedure, shortened: as §2
[7] = Drug distribution in CB17:SCID mouse xenografted with human VCaP cells assessed as tumor to plasma ratio at 20 mg/kg, po measured at 6 hrs by LCMS analysis; type: ADME, organism-based; procedure, shortened: as §2
[8] = Drug distribution in CB17:SCID mouse xenografted with human VCaP cells assessed as tumor to plasma ratio at 20 mg/kg, po measured at 24 hrs by LCMS analysis; type: ADME, organism-based; procedure, shortened: as §2
VCaP [9] = assay: Antitumor activity against human VCaP cells xenografted in CB17:SCID mouse assessed as reduction in AR protein level in tumor at 10 mg/kg, po for 3 days measured at 6 hrs by Western blot analysis; type: functional; settings: 72 h, time 3 day; procedure, shortened: as §1
LNCaP = assay: Potency index, ratio of ARV-110 IC50 to compound IC50 for reduction in AR degradation human LNCaP cells after 24 hrs by Western blot analysis; type: functional
[10] = Drug distribution in CB17:SCID mouse xenografted with human VCaP cells assessed as liver to plasma ratio at 20 mg/kg, po measured at 6 hrs by LCMS analysis; type: ADME, organism-based; procedure, shortened: as §2
[11] = target: T1, Protein cereblon/Androgen receptor; assay: Protac activity at CRBN/AR in human VCaP cells assessed as reduction in AR protein level at 0.1 nM after 24 hrs by Western blot analysis relative to control; type: cell-based; procedure, shortened: as §3
[12] = Drug distribution in CB17:SCID mouse xenografted with human VCaP cells assessed as tumor to plasma ratio at 20 mg/kg, po measured at 1 hrs by LCMS analysis; type: ADME, organism-based; procedure, shortened: as §2
[13] = Drug distribution in tumor of CB17:SCID mouse xenografted with human VCaP cells at 20 mg/kg, po measured at 1 hrs by LCMS analysis; type: ADME, organism-based, Neoplasm; settings: read-out: Drug uptake; procedure, shortened: as §2
[14] = target: T1, Protein cereblon/Androgen receptor; assay: Protac activity at CRBN/AR in human 22Rv1 cells assessed as maximal AR degradation at 0.1 nM after 24 hrs by Western blot analysis relative to control; type: cell-based; procedure, shortened: as §3
[15] = Drug distribution in prostate gland of CB17:SCID mouse xenografted with human VCaP cells at 20 mg/kg, po measured at 1 hrs by LCMS analysis; type: ADME, organism-based; settings: read-out: Drug uptake; procedure, shortened: as §2
[16] = target: T1, Protein cereblon/Androgen receptor; assay: Protac activity at CRBN/AR in human MDA-PCa-2b cells assessed as maximal AR degradation at 1 nM after 24 hrs by Western blot analysis relative to control; type: cell-based; procedure, shortened: as §3
VCaP [17] = assay: Antitumor activity against human VCaP cells xenografted in CB17:SCID mouse assessed as tumor growth inhibition at 40 mg/kg, po treated for 37 days relative to control; type: functional; settings: 888 h, time 37 day, read-out: TGI
[18] = Drug distribution in heart of CB17:SCID mouse xenografted with human VCaP cells at 20 mg/kg, po measured at 6 hrs by LCMS analysis; type: ADME, organism-based; settings: read-out: Drug uptake; procedure, shortened: as §2
[19] = target: T1, Protein cereblon/Androgen receptor; assay: Protac activity at CRBN/AR in human VCaP cells assessed as reduction in AR protein level at 100 nM after 3 hrs in presence of MLN4924 by Western blot analysis
[20] = test system: Protein cereblon/Androgen receptor (Homo sapiens), P10275+Q96SW2 [T878A]; assay: Protac activity at CRBN/AR T878A mutant in human LNCaP cells assessed as reduction in AR protein level at 0.3 nM after 24 hrs by Western blot analysis relative to control; type: cell-based; procedure, shortened: as §3
[21] = Drug distribution in prostate gland of CB17:SCID mouse xenografted with human VCaP cells at 20 mg/kg, po measured at 24 hrs by LCMS analysis; type: ADME, organism-based; settings: read-out: Drug uptake; procedure, shortened: as §2
[22] = test system: Protein cereblon/Androgen receptor (Homo sapiens), P10275+Q96SW2 [T878A]; assay: Protac activity at CRBN/AR T878A mutant in human LNCaP cells assessed as reduction in AR protein level at 100 nM after 3 hrs in presence of MG-132 by Western blot analysis
VCaP [23] = assay: Growth inhibition of human VCaP cells assessed as cell viability by WST-8 assay; type: functional, cell-based
[24] = Drug distribution in liver of CB17:SCID mouse xenografted with human VCaP cells at 20 mg/kg, po measured at 1 hrs by LCMS analysis; type: ADME, organism-based; settings: read-out: Drug uptake; procedure, shortened: as §2
[25] = Drug distribution in plasma of CB17:SCID mouse xenografted with human VCaP cells at 20 mg/kg, po measured at 24 hrs by LCMS analysis; type: ADME, organism-based; procedure, shortened: as §2
[26] = Drug distribution in plasma of CB17:SCID mouse xenografted with human VCaP cells at 20 mg/kg, po measured at 6 hrs by LCMS analysis; type: ADME, organism-based; procedure, shortened: as §2

T1 sequence (P10275 whole entry, looked up): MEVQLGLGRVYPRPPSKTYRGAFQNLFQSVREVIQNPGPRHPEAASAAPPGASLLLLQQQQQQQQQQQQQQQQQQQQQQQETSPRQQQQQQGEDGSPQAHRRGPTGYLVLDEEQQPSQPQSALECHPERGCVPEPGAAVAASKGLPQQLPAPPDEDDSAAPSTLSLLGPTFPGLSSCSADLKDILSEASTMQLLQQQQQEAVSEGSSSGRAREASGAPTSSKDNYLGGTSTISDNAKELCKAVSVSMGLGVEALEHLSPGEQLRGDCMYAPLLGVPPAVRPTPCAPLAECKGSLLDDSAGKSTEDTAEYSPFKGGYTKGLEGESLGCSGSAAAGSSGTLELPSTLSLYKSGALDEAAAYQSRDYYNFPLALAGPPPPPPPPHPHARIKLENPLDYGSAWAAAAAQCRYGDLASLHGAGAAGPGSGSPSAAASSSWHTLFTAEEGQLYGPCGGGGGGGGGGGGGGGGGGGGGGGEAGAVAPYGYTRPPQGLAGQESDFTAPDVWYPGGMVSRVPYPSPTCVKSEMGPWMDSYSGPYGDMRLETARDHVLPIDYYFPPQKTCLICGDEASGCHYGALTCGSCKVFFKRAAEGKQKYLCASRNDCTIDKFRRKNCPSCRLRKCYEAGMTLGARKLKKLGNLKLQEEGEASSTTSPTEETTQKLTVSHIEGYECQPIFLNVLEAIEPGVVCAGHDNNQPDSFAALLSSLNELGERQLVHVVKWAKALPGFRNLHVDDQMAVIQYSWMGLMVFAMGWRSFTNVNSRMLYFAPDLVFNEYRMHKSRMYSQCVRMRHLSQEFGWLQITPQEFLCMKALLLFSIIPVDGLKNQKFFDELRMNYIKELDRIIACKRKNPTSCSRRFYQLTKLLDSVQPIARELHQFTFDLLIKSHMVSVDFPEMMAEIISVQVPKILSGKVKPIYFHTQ
T1 sequence (Q96SW2 whole entry, looked up): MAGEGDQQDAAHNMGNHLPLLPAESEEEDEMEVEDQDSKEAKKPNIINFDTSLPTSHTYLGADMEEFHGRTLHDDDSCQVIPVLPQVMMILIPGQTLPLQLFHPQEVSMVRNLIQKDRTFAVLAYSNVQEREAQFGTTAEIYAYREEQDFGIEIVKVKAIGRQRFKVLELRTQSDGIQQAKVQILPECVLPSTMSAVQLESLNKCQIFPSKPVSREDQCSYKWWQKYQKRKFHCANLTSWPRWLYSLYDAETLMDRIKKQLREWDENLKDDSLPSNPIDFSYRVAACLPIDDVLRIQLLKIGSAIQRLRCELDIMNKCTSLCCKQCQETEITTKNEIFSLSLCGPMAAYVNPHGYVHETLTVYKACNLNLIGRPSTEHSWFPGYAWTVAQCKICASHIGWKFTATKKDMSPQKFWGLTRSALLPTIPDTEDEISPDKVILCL

With `CN(c1ccc(C#N)c(Cl)c1)[C@H]1CC[C@H](NC(=O)c2ccc(N3CCN(C4CN(c5ccc6c(c5)C(=O)N(C5CCC(=O)NC5=O)C6=O)C4)CC3)cc2)CC1` (some centres not stated) the inhibition in vivo at 10 mg/kg (VCaP [1]) was 78%, the Kp at 24 h [2] was 3.2 and the inhibition [3] was 80%. The Kp at 24 h [4] was 0.5, the Kp at 6 h [5] was 2.5 and the Kp at 1 h [6] was 6.2. It also gave a Kp at 6 h [7] of 1.5, a Kp at 24 h [8] of 1.4 and an inhibition in vivo at 10 mg/kg (VCaP [9]) of 60%. The Ratio (LNCaP) was 10, the Kp at 6 h [10] was 26.2 and the inhibition [11] was over 80%. The Kp at 1 h [12] was 0.7, the concentration at 1 h [13] was 47 ng/g and the Emax [14] was over 95%. For the same molecule, the concentration at 1 h [15] was 25 ng/g, the Emax [16] was over 95% and the inhibition in vivo at 40 mg/kg (VCaP [17]) was 65.9%. The concentration at 6 h [18] was 339 ng/g, the Activity [19] was “inactive” and the inhibition [20] was over 80%. The concentration at 24 h [21] was 107 ng/g, the Activity [22] was “inactive” and the IC50 (VCaP [23]) was 1.5 nM. It also gave a concentration at 1 h [24] of 2640 ng/g, a concentration at 24 h [25] of 102 ng/mL and a concentration at 6 h [26] of 87 ng/mL.
